Measurements taken from PMC12580983 (RSC Advances, 2025).
Values after ≈ are worked out from the molar mass of the structure shown.

What was measured:
A549 cells = experiment: MTT cell viability assay, A549; format: cell-based, Human; settings: IC50 Vero cells / IC50 A549 cells
P. falciparum (Pf3D7) [1] = experiment: Parasitemia and suppression of Pf3D7 culture after 72 h of treatment; format: cell-based, Plasmodium falciparum; settings: for percentage suppression of parasitemia: concentration not given
P. falciparum (Pf3D7) [2] = experiment: SYBR green I fluorescence antiplasmodial assay; format: cell-based, Plasmodium falciparum; settings: for selectivity index (SI) towards Pf3D7: antimalarial selectivity, way of calculation not stated
Method in brief: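 Chloroquine-sensitive P. falciparum 3D7 was grown in O+ human erythrocytes (4% haematocrit) in RPMI 1640 with 25 mM HEPES and 0.5% Albumax I, at 37 °C under 5% O2/5% CO2/90% N2. Sorbitol-synchronised rings (2% haematocrit, 1% parasitaemia) got increasing concentrations in water. SYBR Green I was read after 0.08% Triton X-100, 1 h at 37 °C in the dark (ex 485/em 530 nm), chloroquine-well counts subtracted. IC50 came from dose–response curves.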

| SMILES | Selectivity Index (SI) (A549 cells) | % Parasitemia (P. falciparum (Pf3D7) [1]; 12.5 μg mL^−1, 72 h) | % Suppression (P. falciparum (Pf3D7) [1]; 12.5 μg mL^−1, 72 h) | % Parasitemia (P. falciparum (Pf3D7) [1]; 100 μg mL^−1, 72 h) | percentage suppression of parasitemia (P. falciparum (Pf3D7) [1]) | % Suppression (P. falciparum (Pf3D7) [1]; 100 μg mL^−1, 72 h) | IC50 (P. falciparum (Pf3D7) [2]; Plasmodium falciparum, 72 h, read-out: IC50 µM Pf3D7) | selectivity index (SI) towards Pf3D7 (P. falciparum (Pf3D7) [2]) |
| --- | --- | --- | --- | --- | --- | --- | --- | --- |
| C/C(=N/NC(=O)c1cn(-c2ccccc2)nc1-c1ccc(F)cc1)c1c(O)cc(C)oc1=O [3a, (Z)-3-(4-fluorophenyl)-N′-(1-(4-hydroxy-6-methyl-2-oxo-2H-pyran-3-yl)ethylidene)-1-phenyl-1H-pyrazole-4-carbohydrazide] | 2.78 | 93.33% | 6.67% | 2.95% | 97% |  |  |  |
| CCN(CC)CCCC(C)Nc1ccnc2cc(Cl)ccc12 (stereo not drawn) [CQ, Chloroquine, reference compound] |  | 0.95% | 99.05% | 0.95% |  | 99.05% |  |  |
| C/C(=N/NC(=O)c1cn(-c2ccccc2)nc1-c1ccc(C)cc1)c1c(O)cc(C)oc1=O [3d, (Z)-3-(4-methylphenyl)-N′-(1-(4-hydroxy-6-methyl-2-oxo-2H-pyran-3-yl)ethylidene)-1-phenyl-1H-pyrazole-4-carbohydrazide] |  | 42.19% | 57.81% | 2.47% | 97% |  | 5.2 µg/mL (≈ 11.8 µM) | 18.38 |
| C/C(=N/NC(=O)c1cn(-c2ccccc2)nc1-c1ccccc1)c1c(O)cc(C)oc1=O [3e, (Z)-N′-(1-(4-hydroxy-6-methyl-2-oxo-2H-pyran-3-yl)ethylidene)-1,3-diphenyl-1H-pyrazole-4-carbohydrazide] | 4.56 | 73.81% | 26.19% | 37.62% |  | 62.38% |  | 9.48 |
| C/C(=N/NC(=O)c1cn(-c2ccccc2)nc1-c1ccc(Br)cc1)c1c(O)cc(C)oc1=O [3c, (Z)-3-(4-bromophenyl)-N′-(1-(4-hydroxy-6-methyl-2-oxo-2H-pyran-3-yl)ethylidene)-1-phenyl-1H-pyrazole-4-carbohydrazide] |  | 52.90% | 47.10% | 5.81% |  | 94.19% |  |  |
| N.N.O=C([O-])C1(C(=O)[O-])CCC1.[Pt+2] [Carboplatin, reference compound] | 2.57 |  |  |  |  |  |  |  |
| C/C(=N/NC(=O)c1cn(-c2ccccc2)nc1-c1ccc(Cl)cc1)c1c(O)cc(C)oc1=O [3b, (Z)-3-(4-chlorophenyl)-N′-(1-(4-hydroxy-6-methyl-2-oxo-2H-pyran-3-yl)ethylidene)-1-phenyl-1H-pyrazole-4-carbohydrazide] | 3.25 | 68.38% | 31.62% | 62.57% |  | 37.43% |  |  |
| N.N.[Cl][Pt][Cl] [Cisplatin, reference compound] | 1.35 |  |  |  |  |  |  |  |
| C[C@@H]1C[C@H]2[C@@H]3CCC4=CC(=O)C=C[C@]4(C)[C@@]3(F)[C@@H](O)C[C@]2(C)[C@@]1(O)C(=O)CO [Dexamethasone, reference compound] | 0.23 |  |  |  |  |  |  |  |
